61 molecules from ChEMBL document CHEMBL1151964, “Divergent modes of enzyme inhibition in a homologous structure-activity series” (J Med Chem, 2009) can be followed below.

Calls of active or inactive are those of the source. The calls are words filed in the database; no cut-off is given here.

The nature of test [1]: Inhibition of Beta-lactamase AmpC at 50 uM preincubated for 5 mins before substrate addition. In a few lines: (§1)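 β-Lactamase AmpC inhibition was tested at the concentration stated, both without and with 0.01% Triton X-100. A compound was called an aggregator when its inhibition was detergent-sensitive.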
The target of test [2] is T1, Cruzipain (Trypanosoma cruzi, UniProt P25779). As to the kind of experiment: Inhibition of Trypanosoma cruzi cruzain preincubated for 5 mins before substrate addition in presence of 0.001% Triton X-100. In a few lines:
(§2)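 Cruzain IC50s were measured from dose-response curves with Triton X-100 in the assay buffer at either 0.01% or 0.001%. At 0.001% Triton, some runs included pre-incubation with BSA.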

In test [3] the target is T1, Cruzipain. As to the kind of experiment: Inhibition of Trypanosoma cruzi cruzain preincubated for 5 mins before substrate addition in presence of 0.001% Triton X-100 with 1 mg/ml bovine serum albumin.
Test [4] deals with T1, Cruzipain. As to the kind of experiment: Inhibition of Trypanosoma cruzi cruzain preincubated for 5 mins before substrate addition. An outline of the steps:
as §2

Test [5] concerns the target Cruzipain (Trypanosoma cruzi) (UniProt P25779). As to the kind of experiment: Inhibition of Trypanosoma cruzi cruzain assessed as colloidal aggregates particles formation after 5 mins by flow cytometry. An outline of the steps: (§3)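 Particle (aggregate) formation was assessed by flow cytometry, with some samples checked by dynamic light scattering. The value is the lowest concentration tested at which particles were seen.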
(In general: In flow cytometry, cells or beads pass a laser one at a time.)

In test [6] the target is T1, Cruzipain. As to the kind of experiment: Inhibition of Trypanosoma cruzi cruzain preincubated for 5 mins before substrate addition in presence of 0.01% Triton X-100. An outline of the steps:
as §2

Test [7] concerns the target Cruzipain (Trypanosoma cruzi) (UniProt P25779). As to the kind of experiment: Inhibition of Trypanosoma cruzi cruzain assessed as colloidal aggregates particles formation after 5 mins by flow cytometry in presence of 0.001% Triton X-100. In a few lines: as §3
For test [8] the target is unchanged. As to the kind of experiment: Inhibition of Trypanosoma cruzi cruzain at 200 uM preincubated for 5 mins before substrate addition.
The target is the same in test [9]. To be noted: 50 uM.
Test [10] shares this target. To be noted: 5 uM.
For test [11] the target is unchanged. As to the kind of experiment: Inhibition of Trypanosoma cruzi cruzain assessed as colloidal aggregates particles formation at 3.1 uM after 5 mins by dynamic light scattering assay.
Test [12] in a line: Inhibition of Beta-lactamase AmpC at 13 uM preincubated for 5 mins before substrate addition. In a few lines:
as §1

Test [13] can be described thus: Inhibition of Beta-lactamase AmpC preincubated for 5 mins before substrate addition in presence of 0.01% Triton X-100. In a few lines:
(§4)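 AmpC β-lactamase inhibition measured without detergent and with 0.01% Triton X-100, at the compound concentrations listed per compound. A compound was classed as an aggregator if its inhibition was detergent-sensitive.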

The target of test [14] is T1, Cruzipain. As to the kind of experiment: Competitive inhibition of Trypanosoma cruzi cruzain by Lineweaver-Burke plot analysis.
Test [15] can be described thus: Inhibition of Beta-lactamase AmpC at 100 uM preincubated for 5 mins before substrate addition. In a few lines:
as §4

Test [16] deals with Cruzipain (Trypanosoma cruzi) (UniProt P25779). The note with it: 25 uM.
Chain of Cruzipain (Trypanosoma cruzi) (P25779 123-467 limits assumed): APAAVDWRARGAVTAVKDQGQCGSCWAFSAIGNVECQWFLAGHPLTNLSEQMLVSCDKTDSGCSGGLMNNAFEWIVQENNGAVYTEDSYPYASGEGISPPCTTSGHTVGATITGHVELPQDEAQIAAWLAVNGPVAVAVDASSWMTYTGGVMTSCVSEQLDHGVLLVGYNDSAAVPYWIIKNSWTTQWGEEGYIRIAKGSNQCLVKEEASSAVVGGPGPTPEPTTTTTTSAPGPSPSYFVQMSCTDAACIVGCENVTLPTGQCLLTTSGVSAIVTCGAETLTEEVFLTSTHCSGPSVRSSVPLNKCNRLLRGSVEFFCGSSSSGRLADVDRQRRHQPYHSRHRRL

T1 sequence (P25779 whole entry): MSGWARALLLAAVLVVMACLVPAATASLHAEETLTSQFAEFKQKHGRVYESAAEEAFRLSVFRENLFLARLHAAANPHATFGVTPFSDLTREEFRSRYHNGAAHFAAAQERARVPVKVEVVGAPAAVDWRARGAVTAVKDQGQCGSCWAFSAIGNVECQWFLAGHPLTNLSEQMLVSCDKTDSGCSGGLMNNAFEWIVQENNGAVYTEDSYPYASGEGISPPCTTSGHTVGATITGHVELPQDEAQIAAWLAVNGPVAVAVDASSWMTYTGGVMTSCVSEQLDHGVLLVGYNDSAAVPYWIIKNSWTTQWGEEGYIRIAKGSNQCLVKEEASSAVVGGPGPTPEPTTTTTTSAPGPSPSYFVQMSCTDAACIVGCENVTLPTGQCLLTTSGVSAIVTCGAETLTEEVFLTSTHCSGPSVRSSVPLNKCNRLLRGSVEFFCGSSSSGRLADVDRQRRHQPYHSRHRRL

Take `Nc1ccccc1-c1nnc(C(=O)Nc2cccc(N3CCCC3)c2)o1`: the inhibition – broadly, how much of the control response was suppressed – in test [1] was “Active”. The results for the IC50 on Cruzipain [2], at Cruzipain [3] and against Cruzipain [4] were 7 µM, 99 µM and 7 µM, respectively. The Activity in test [5] was determined as 50 µM.
For the molecule `Cc1cc2cc(NC(=O)c3nnc(-c4ccccc4N)o3)ccc2[nH]1`, the figures for the IC50 on Cruzipain [2], at Cruzipain [4] and at Cruzipain [6] were 6 µM, 6 µM and greater than 100 µM, respectively.
As to `Nc1ccccc1-c1nnc(C(=O)NC2CCNCC2)o1`, on Cruzipain [4], the IC50 (as a rule, the concentration that gives 50% inhibition) is greater than 100 µM.
In the case of `Nc1ccccc1-c1nnc(C(=O)NCc2csc(-c3cccs3)n2)o1`, the IC50 against Cruzipain [4] and at Cruzipain [6] was 2 µM each time.
As to `CCN1CCC[C@H]1CNC(=O)c1nnc(-c2ccccc2N)o1`, the IC50 on Cruzipain [2], at Cruzipain [4] and on Cruzipain [6] was greater than 100 µM in each case. Besides, the Activity in [5] is greater than 200 µM. Also, the outcome in [7] was inactive.
The molecule `Nc1ccccc1-c1nnc(C(=O)NCc2ccc(Cn3cccn3)cc2)o1` registered an IC50 against Cruzipain [4] of 8 µM.
As to `COc1ccc(OC)c(CNC(=O)c2nnc(-c3ccccc3N)o2)c1`, the IC50 at Cruzipain [2] worked out at 8 µM; on Cruzipain [3] it was 45 µM; against Cruzipain [4], 8 µM.
The molecule `Nc1ccccc1C(=O)NCC(=O)NC1CCCCC1` yielded an inhibition in test [8] of 15%.
Molecule `Cc1nn(-c2ccccc2)nc1CNC(=O)c1nnc(-c2ccccc2N)o1` returned an IC50 against Cruzipain [4] of 7 µM.
On the same count and under the same terms, the value for `Nc1ccccc1-c1nnc(C(=O)NCc2ccccc2N2CCOCC2)o1` was 38 µM.
`Nc1ccccc1-c1nnc(C(=O)NCCN2CCOCC2)o1`: the IC50 at Cruzipain [2], against Cruzipain [4] and at Cruzipain [6] was greater than 100 µM throughout.
The molecule `Nc1ncccc1C(=O)OCC(=O)Nc1ccccc1OC(F)F` displayed an inhibition in test [8] of 58%. For the same molecule, the IC50 at Cruzipain [6] is 126 µM.
In the case of `Nc1ccccc1-c1nnc(C(=O)Nc2cc(-c3ccccc3)[nH]n2)o1`, the IC50 at Cruzipain [2] and against Cruzipain [4] was 0.8 µM in each case.
Consider `Nc1ccccc1-c1nnc(C(=O)Nc2ccc(N3CCOCC3)cc2)o1`, for which the 50% inhibitory concentration (IC50) at Cruzipain [4] and on Cruzipain [6] was 62 µM in each case.
`O=C(COC(=O)c1ccccn1)Nc1cc(Cl)ccc1Cl`: the inhibition in test [8] was found to be 16%. The IC50 on Cruzipain [6] is greater than 200 µM.
On to `Nc1ccccc1-c1nnc(C(=O)Nc2cc(-c3cccs3)n[nH]2)o1`, for which the IC50 on Cruzipain [2] came to 1 µM; on Cruzipain [3], 102 µM; on Cruzipain [4], 1 µM.
Consider `Nc1ccccc1-c1nnc(C(=O)NCc2ccc(Oc3ccccc3)cc2)o1`, for which the IC50 at Cruzipain [4] and at Cruzipain [6] was 6 µM throughout.
On to `Nc1ccccc1-c1nnc(C(=O)NC2CCc3ccccc32)o1` (stereo not drawn), for which it took 17 µM to reach half-maximal inhibition against Cruzipain [4] (IC50).
On the same count and under the same terms, the value for `Nc1ccccc1-c1nnc(C(=O)N[C@H]2CCCCNC2=O)o1` was greater than 100 µM.
`Cc1ccc(-c2cc(NC(=O)c3nnc(-c4ccccc4N)o3)[nH]n2)cc1`: the IC50 on Cruzipain [2] and at Cruzipain [4] was 0.5 µM in each case.
In turn, `Nc1ccccc1-c1nnc(C(=O)NCc2ccc(C(F)(F)F)c(F)c2)o1` displayed an IC50 at Cruzipain [4] of 10 µM.
On Cruzipain [4], `Nc1ccccc1-c1nnc(C(=O)NCc2ccnc(N3CCSCC3)c2)o1` displayed an IC50 of 23 µM.
The molecule `Nc1ccccc1-c1nnc(C(=O)NCCCn2ccnc2)o1` registered an IC50 against Cruzipain [4] greater than 100 µM.
For the molecule `Nc1ccccc1-c1nnc(C(=O)Nc2ccc3oc4c(c3c2)CCCC4)o1`, the inhibition entry in test [1] was “Active”. The IC50 at Cruzipain [2] and against Cruzipain [4] was 2 µM throughout. Moreover, the Activity in [5] is greater than 100 µM.
`Nc1ccccc1C(=O)OCC(=O)Nc1cc(Cl)ccc1Cl` registered a half-maximal inhibitory concentration (IC50) against Cruzipain [4] of 58 µM.
Take `Cc1cc(NC(=O)c2nnc(-c3ccccc3N)o2)[nH]n1`: the IC50 on Cruzipain [2] and at Cruzipain [4] was 11 µM in each case.
As to `Nc1ccccc1-c1nnc(C(=O)Nc2nnc(-c3ccc(Cl)cc3)s2)o1`, the IC50 against Cruzipain [4] and on Cruzipain [6] was 4 µM in each case.
`CCC(NC(=O)COC(=O)c1cccnc1N)c1ccc(Br)cc1` (stereo not drawn) gave an inhibition in test [8] of 65%. The IC50 against Cruzipain [4] amounted to 84 µM. In test [7], the Activity is 250 nM.
For `CC1C2CCC(C)(C2)C1NC(=O)c1nnc(-c2ccccc2N)o1` (stereo not drawn), on Cruzipain [4], the midpoint of inhibition, the IC50, lay at 36 µM.
Take `Cn1nccc1NC(=O)c1nnc(-c2ccccc2N)o1`: the IC50 at Cruzipain [4] and at Cruzipain [6] was greater than 100 µM throughout.
Consider `Nc1ccccc1-c1nnc(C(=O)NCc2cccc3nsnc23)o1`, for which, on Cruzipain [4], the IC50 was 6 µM.
For `Nc1ccccc1-c1nnc(C(=O)NC2Cc3ccccc3C2)o1`, the IC50 on Cruzipain [4] and on Cruzipain [6] was 11 µM each time.
Regarding `Nc1ccccc1-c1nnc(C(=O)N[C@@H]2c3ccccc3C[C@@H]2O)o1`, at Cruzipain [4], the IC50 worked out at 32 µM.
Turning to `Nc1ccccc1-c1nnc(C(=O)Nc2ccc3[nH]ncc3c2)o1`, the IC50 at Cruzipain [4] was 41 µM.
For the molecule `Cc1cc(NC(=O)c2nnc(-c3ccccc3N)o2)n[nH]1`, the inhibition result in test [1] is “inactive”. The Activity in test [5] amounted to 50 µM.
Take `Nc1ccccc1-c1nnc(C(=O)NCc2ccccc2OC2CCOCC2)o1`: the IC50 at Cruzipain [4] is 42 µM.
Still for that read-out and setting: the value for `COc1cc(CNC(=O)c2nnc(-c3ccccc3N)o2)cc(OC)c1OC` was greater than 100 µM; that for `Nc1ccccc1-c1nnc(C(=O)NCc2cccc(-n3cccn3)c2)o1` was 17 µM.
As for `Nc1ccccc1-c1nnc(C(=O)NCc2ccnc(N3CCOCC3)c2)o1`, the 50% inhibitory concentration (IC50) on Cruzipain [4] and on Cruzipain [6] was 83 µM throughout.
As for `Nc1ccccc1-c1nnc(C(=O)Nc2cc(-c3cccs3)[nH]n2)o1`, the inhibition entry in [9] and in [10] was “Active” throughout.
For the molecule `COc1ccc(-c2cc(NC(=O)c3nnc(-c4ccccc4N)o3)n[nH]2)cc1`, the IC50 at Cruzipain [2] and against Cruzipain [4] was 0.2 µM in each case. The result in [11] was Active. The Activity in test [5] turned out to be 3.1 µM. Moreover, the inhibition result in test [12] was “Active”.
Regarding `CC(C)(C)c1cc(NC(=O)c2nnc(-c3ccccc3N)o2)n[nH]1`, the Activity in [5] came out at 3.1 µM. Also, the inhibition result in test [12] was “Active”.
Take `Nc1ncccc1C(=O)OCC(=O)Nc1ccc2c(c1)OCCO2`: the inhibition in [8] was found to be 51%. Also, the IC50 on Cruzipain [6] amounted to 182 µM.
In the same order, the values of `Cc1cccc(C(=O)OCC(=O)Nc2cc(Cl)ccc2Cl)c1` are 5% and greater than 200 µM.
Take `Nc1ncccc1C(=O)NCC(=O)NC1CCCCC1`: the inhibition in test [8] came to 16%.
Regarding `Nc1ncccc1C(=O)OCC(=O)NC1CCCCCC1`, the inhibition in test [8] was 68%. At Cruzipain [4], this molecule had an IC50 of 87 µM. In [7], the Activity was 250 nM.
Molecule `Nc1ccccc1-c1nnc(C(=O)NCCN2CCNC2=O)o1` registered an IC50 at Cruzipain [4] greater than 100 µM.
The same measure, in the same setting: the value for `Nc1ccccc1-c1nnc(C(=O)NCc2nc3ccccc3[nH]2)o1` was 17 µM.
In the case of `Nc1ccccc1-c1nnc(C(=O)NCCCN2CCCC2=O)o1`, the IC50 at Cruzipain [2], on Cruzipain [4] and at Cruzipain [6] was greater than 100 µM throughout. For the same molecule, in test [5], the Activity is greater than 200 µM. In test [7], the outcome was inactive.
With `CC(NC(=O)c1nnc(-c2ccccc2N)o1)C12CC3CC(CC(C3)C1)C2` (stereo not drawn), the IC50 against Cruzipain [4] and at Cruzipain [6] was 18 µM throughout.
As to `Nc1ccccc1-c1nnc(C(=O)NCc2c(N)cccc2F)o1`, on Cruzipain [4], inhibition was half-maximal at 52 µM (IC50).
On the same count and under the same terms, the value for `CCN(CC)c1ccc(NC(=O)c2nnc(-c3ccccc3N)o2)cc1` was 36 µM.
For `Nc1ncccc1C(=O)OCC(=O)Nc1cc(Cl)ccc1Cl`, the IC50 on Cruzipain [2] worked out at 27 µM; on Cruzipain [3], 116 µM; against Cruzipain [4], 77 µM. Besides, the inhibition entry in [13] was “inactive”. Also, the inhibition in test [8] is 79%. Affinity on Cruzipain [14] was put at a Ki of 32 µM. Besides, the inhibition entry in [15] and in test [16] was “Active” in each case. Besides, the Activity in test [7] came to 250 nM.
Take `Cn1ccc(NC(=O)c2nnc(-c3ccccc3N)o2)n1`: the IC50 on Cruzipain [2], against Cruzipain [4] and on Cruzipain [6] was greater than 100 µM each time. In addition, in test [5], the Activity worked out at 200 µM.
As for `Nc1ccccc1-c1nnc(C(=O)NCc2cccc(N3CCOCC3)c2)o1`, on Cruzipain [4], the half-inhibitory concentration (IC50) was 33 µM.
For the molecule `CC(C)(C)c1cc(NC(=O)c2nnc(-c3ccccc3N)o2)[nH]n1`, the IC50 at Cruzipain [2] and against Cruzipain [4] was 2 µM throughout.
For `Nc1ccccc1-c1nnc(C(=O)NCc2c(Cl)cccc2Cl)o1`, the IC50 at Cruzipain [2] was 8 µM.
On Cruzipain [4], `Nc1ccccc1-c1nnc(C(=O)NCc2ccc3c(c2)OCO3)o1` gave an IC50 of 6 µM.
With `Nc1ccccc1-c1nnc(C(=O)Nc2nc(-c3ccc(Cl)cc3)cs2)o1`, at Cruzipain [4], half-maximal inhibition (IC50) was put at 3 µM.
In test [8], `NC(=O)c1ccsc1NC(=O)COC(=O)c1cc(Br)ccc1N` yielded an inhibition of 61%. Besides, the IC50 on Cruzipain [6] came to 90 µM.
In the case of `Cc1ccc(CNC(=O)c2nnc(-c3ccccc3N)o2)o1`, the IC50 against Cruzipain [4] worked out at 14 µM.
